In ChEMBL document CHEMBL2331462, “Antiallodynic and analgesic effects of maslinic acid, a pentacyclic triterpenoid from Olea europaea” (J Nat Prod, 2013):
The source made the active and inactive calls.

What was measured:
Mus musculus [1] = assay: Analgesic activity in CD-1 mouse assessed as inhibition of acetic acid-induced writhing response at 100 mg/kg, sc measured after 30 mins; format: functional, organism-based; parameters: dose 100 mg/kg
In short: (§1)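 Female CD-1 mice (25−30 g), dosed sc interscapularly in 2% Tween 80 in water (5 mL/kg), 30 min before ip 0.6% acetic acid (10 mL/kg). Writhes (torso stretches with back arching and leg extension) counted cumulatively over 30 min. Mean ± SEM of 8−12 mice per group versus vehicle, one-way ANOVA with Bonferroni.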

Mus musculus [2] = assay: Antinociceptive activity in CD-1 mouse assessed as reduction of formalin-induced inflammatory pain at 100 mg/kg, sc administered 15 mins challenge measured up to 5 mins; format: functional, organism-based; parameters: dose 100 mg/kg
Mus musculus [3] = assay: Antiallodynic activity against capsaicin-induced secondary mechanical pain in CD-1 mouse assessed as paw withdrawal-latency at 100 mg/kg, sc measured after 30 mins post compound administration; format: functional, organism-based; parameters: dose 100 mg/kg
In short: (§2)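 Female CD-1 mice, sc dosing in 2% Tween 80 (5 mL/kg) 30 min before testing. Capsaicin (1 μg in 20 μL 1% DMSO) given ipl; 15 min later a 0.5 g force was applied with an electronic von Frey device ≥5 mm from the injection site toward the toes. Paw withdrawal latency recorded over three trials at 30 s intervals, 50 s cutoff. 8−12 mice per group, two-way ANOVA with Bonferroni.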

Mus musculus [4] = assay: Antinociceptive activity in CD-1 mouse assessed as reduction of formalin-induced inflammatory pain at 100 mg/kg, sc administered 15 mins challenge measured after 10 to 50 mins; format: functional, organism-based; parameters: dose 100 mg/kg
Mus musculus [5] = assay: Neurotoxicity in CD-1 mouse assessed as impairment in motor coordination at 8 mg/kg, sc measured up to 3 hrs by rotarod test; format: toxicity, organism-based; parameters: dose 8 mg/kg, route subcutaneous; conditions: in vivo
In short: (§3)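 Female CD-1 mice trained three times on an accelerating rotarod (4 to 40 rpm over 5 min) 24 h before testing. Sc dosing in 2% Tween 80; latency to fall (300 s cutoff) recorded just before and 30, 60, 120 and 180 min after injection. 8−12 mice per group, two-way repeated-measures ANOVA with Bonferroni.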

Mus musculus [6] = assay: Neurotoxicity in CD-1 mouse assessed as impairment in motor coordination at 512 mg/kg, sc measured up to 3 hrs by rotarod test; format: toxicity, organism-based; parameters: dose 512 mg/kg, route subcutaneous; conditions: in vivo; in short: as §3
Mus musculus [7] = assay: Antiallodynic activity against capsaicin-induced secondary mechanical pain in sc dosed CD-1 mouse assessed as paw withdrawal-latency measured after 30 mins post compound administration; format: functional, organism-based; in short: as §2
Mus musculus [8] = assay: Antinociceptive activity in CD-1 mouse assessed as reduction of formalin-induced inflammatory pain at 1 % administered topically 15 mins challenge measured after 10 to 50 mins; format: functional, organism-based
In short: (§4)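 Female CD-1 mice, unanesthetized and restrained. 0.1 g of a 1% compound-enriched Carbopol gel (1% Carbopol, 2% triethanolamine, 5% propylene glycol) or vehicle gel was spread on the plantar hindpaw, ipsilateral or contralateral, 15 min before intraplantar formalin (20 μL, 5%). Licking/biting time scored for phase 1 (0−5 min) and phase 2 (10−50 min). 8−12 mice per group.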

Mus musculus [9] = assay: Analgesic activity in CD-1 mouse assessed as inhibition of acetic acid-induced writhing response at 64 to 256 mg/kg, sc measured after 30 mins; format: functional, organism-based; in short: as §1
Mus musculus [10] = assay: Antinociceptive activity in CD-1 mouse assessed as reduction of formalin-induced inflammatory pain at 1 % administered topically 15 mins challenge measured up to 5 mins; format: functional, organism-based; in short: as §4
Mus musculus [11] = assay: Antiallodynic activity against capsaicin-induced secondary mechanical pain in CD-1 mouse assessed as paw withdrawal-latency at 64 mg/kg, sc measured after 30 mins post compound administration; format: functional, organism-based; parameters: dose 64 mg/kg; in short: as §2
Mus musculus [12] = assay: Neurotoxicity in CD-1 mouse assessed as impairment in motor coordination at 64 mg/kg, sc measured up to 3 hrs by rotarod test; format: toxicity, organism-based; parameters: dose 64 mg/kg, route subcutaneous; conditions: in vivo; in short: as §3

CC(C)Cc1ccc(C(C)C(=O)O)cc1 (configuration not stated)
inhibition (Mus musculus [1]): Active | Activity (Mus musculus [2]): inactive | Activity (Mus musculus [3]): inactive | Activity (Mus musculus [4]): Active

NCC(CC(=O)O)c1ccc(Cl)cc1 (configuration not stated) [BACLOFEN]
Activity (Mus musculus [5]): Toxic

CC1(C)CC[C@]2(C(=O)O)CC[C@]3(C)C(=CC[C@@H]4[C@@]5(C)C[C@@H](O)[C@H](O)C(C)(C)[C@@H]5CC[C@]43C)[C@@H]2C1 [MASLINIC ACID]
Activity (Mus musculus [6]): Non-toxic | Activity (Mus musculus [7]): Dose-dependent effect | Activity (Mus musculus [8]): Active | inhibition (Mus musculus [9]): Active | Activity (Mus musculus [10]): inactive

CC(C)C[C@H](CN)CC(=O)O [PREGABALIN]
Activity (Mus musculus [11]): Active | Activity (Mus musculus [12]): Toxic
